Data reported in ChEMBL document CHEMBL4673269, “Discovery of S64315, a Potent and Selective Mcl-1 Inhibitor” (J Med Chem, 2020).
Calls of active or inactive are those of the source. No cut-off for these calls is given here.

How the values were obtained:
[1] = Plasma protein binding in human assessed as unbound fraction; type: ADME, cell-free
AMO1 [2] = test: Antitumor activity against human AMO1 xenografted in CB-17 SCID mouse assessed as tumor growth inhibition at 12.5 mg/kg, iv administered weekly for upto week 4 measured post last dose measured on day 10; type: functional; conditions: time 4 weeks, read-out: TGI
Method in brief: (§1)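 Female CB-17 SCID mice, 6−7 weeks old. 5 × 10⁶ AMO-1 cells in growth medium/Matrigel 50:50 injected subcutaneously in the right flank. Randomised at about 200 mm³, n = 8 to 10 per group. Dosed iv in 20% HPbCD–25 mM HCl, daily for 5 days or weekly for 4 weeks. Calipers 2−3 times weekly; volume = length × width²/2. TGI computed from median change in volume versus control; delay judged at median volume 500 mm³.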

[3] = molecular target: Induced myeloid leukemia cell differentiation protein Mcl-1 (Homo sapiens) (UniProt Q07820); test: Displacement of Bak BH3 domain from FLAG-tagged Mcl-1 (unknown origin) expressed in human Hela cells at 30 to 300 nM incubated for 2 hrs by immunoprecipitation assay; type: cell-based; conditions: dose 30-300 nM
Method in brief: (§2)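 HeLa cells in DMEM with 10% FCS were transiently transfected with Flag-tagged Mcl-1, Bcl-xL or Bcl-2 vectors. 24 h later they were treated for 2 h and lysed (Hepes pH 7.5, 150 mM KCl, MgCl₂, EDTA, 0.4% Triton X100). Cleared lysates were immunoprecipitated with anti-Flag M2 beads. Inputs and IPs were immunoblotted for endogenous Bax, Bak and Flag.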

Daudi = test: Antiproliferative activity against human Daudi assessed as reduction in cell viability incubated for 3 days by Cell Titer Blue assay; type: functional, cell-based; conditions: time 3.0 day
AMO1 [4] = test: Antitumor activity against human AMO1 xenografted in CB-17 SCID mouse assessed as maximum tumor growth inhibition at 3.125 mg/kg, iv administered for 5 consecutive days measured post-last dose; type: functional; set-up: scale not given: the % may be the effect or the level left; conditions: time 5 day; method in brief: as §1
NCI-H929 = test: Induction of apoptosis in human H929 cells assessed as induction of PARP cleavage incubated for 6 hrs by immunodetection analysis; type: functional, cell-based; conditions: dose 1-3000 nM
Method in brief: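 H929 cells in RPMI 1640 with 10% FBS were seeded at 2 × 10⁶ cells per 35 mm dish. After 24 h they were exposed to compound for 6 h, then lysed (Hepes pH 7.4, KCl, MgCl₂, EDTA, 1% NP40). 5 μg lysate was assayed for cleaved PARP with the MSD apoptosis panel, read as RLU. Two independent biological experiments.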

[5] = Terminal half-life in mouse at […] mg/kg, iv formulated with 20 % HPBCD in water/ […]% HCl; type: ADME, organism-based; conditions: in vivo, read-out: beta t1/2 (converted)
NOMO-1 = test: Antiproliferative activity against human NOMO1 assessed as reduction in cell viability incubated for 3 days by Cell Titer Blue assay; type: functional, cell-based; conditions: time 3.0 day
AMO1 [6] = test: Antitumor activity against human AMO1 cells xenografted in CB-17 SCID mouse assessed as time to reach tumor volume of 500 mm3 at […] mg/kg, iv administered as bolus dose for 5 consecutive days; type: functional; conditions: time 5 day
OCI-Ly7 = test: Antiproliferative activity against human OCI-LY7 assessed as reduction in cell viability incubated for 3 days by Cell Titer Blue assay; type: functional, cell-based; conditions: time 3.0 day
[7] = molecular target: Apoptosis regulator Bcl-2 (Homo sapiens) (UniProt P10415); test: Displacement of Bax BH3 domain from FLAG-tagged Bcl-2 (unknown origin) expressed in human Hela cells at 30 to 300 nM incubated for 2 hrs by immunoprecipitation assay; type: cell-based; conditions: dose 30-300 nM; method in brief: as §2
OCI-AML2 = test: Antiproliferative activity against human OCI-AML2 assessed as reduction in cell viability incubated for 3 days by Cell Titer Blue assay; type: functional, cell-based; conditions: time 3.0 day
[8] = molecular target: Bcl-2-like protein 1 (Homo sapiens) (UniProt Q07817); test: Displacement of Bak BH3 domain from FLAG-tagged Bcl-xl (unknown origin) expressed in human Hela cells at 30 to 300 nM incubated for 2 hrs by immunoprecipitation assay; type: cell-based; conditions: dose 30-300 nM; method in brief: as §2
Raji = test: Antiproliferative activity against human Raji assessed as reduction in cell viability incubated for 3 days by Cell Titer Blue assay; type: functional, cell-based; conditions: time 3.0 day
[9] = Clearance in mouse at 12.5 mg/kg, iv formulated with 20 % HPBCD in water/ […]; type: ADME, organism-based; conditions: in vivo
THP-1 = test: Induction of apoptosis in human THP1 cells incubated for 2 hrs by annexin-V-FITC and propidium iodide staining based by flow cytometry; type: functional, cell-based
Method in brief: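 THP-1 cells, wild type or CRISPR BAX/BAK knockout (verified by Western blot), were treated for 2 h. They were washed in binding buffer (10 mM Hepes, 140 mM NaCl, 2.5 mM CaCl₂) and stained with annexin V-FITC and PI for 15 min at 20 °C in the dark. 10⁴ cells per sample were read by flow cytometry. Apoptotic plus necrotic cells were normalised to total cells. Two biological replicates; DMSO control.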

PL21 = test: Antiproliferative activity against human PL21 assessed as reduction in cell viability incubated for 3 days by Cell Titer Blue assay; type: functional; conditions: time 3.0 day
MV4-11 = test: Antiproliferative activity against human MV411 assessed as reduction in cell viability incubated for 3 days by Cell Titer Blue assay; type: functional, cell-based; conditions: time 3.0 day
[10] = molecular target: Bcl-2-like protein 1 (Homo sapiens) (UniProt Q07817); test: Displacement of Bax BH3 domain from FLAG-tagged Bcl-xl (unknown origin) expressed in human Hela cells at 30 to 300 nM incubated for 2 hrs by immunoprecipitation assay; type: cell-based; conditions: dose 30-300 nM; method in brief: as §2
SUD4 = test: Antiproliferative activity against human SU-DHL4 assessed as reduction in cell viability incubated for 3 days by Cell Titer Blue assay; type: functional, cell-based; conditions: time 3.0 day
[11] = molecular target: Induced myeloid leukemia cell differentiation protein Mcl-1 (Homo sapiens) (UniProt Q07820); test: Displacement of Bax BH3 domain from FLAG-tagged Mcl-1 (unknown origin) expressed in human Hela cells at 30 to 300 nM incubated for 2 hrs by immunoprecipitation assay; type: cell-based; conditions: dose 30-300 nM; method in brief: as §2
AMO1 [12] = test: Antitumor activity against human AMO1 cells xenografted in CB-17 SCID mouse assessed as maximum tumor growth inhibition at […] mg/kg, iv administered as bolus dose for 5 consecutive days measured on day 4 relative to control; type: functional; set-up: scale not given: the % may be the effect or the level left; conditions: time 5 day
AMO1 [13] = test: Antitumor activity against human AMO1 xenografted in CB-17 SCID mouse assessed as tumor growth inhibition administered intravenously for 5 consecutive days measured post-last dose; type: functional; conditions: time 5.0 day; method in brief: as §1
[14] = molecular target: Apoptosis regulator Bcl-2 (Homo sapiens) (UniProt P10415); test: Displacement of Bak BH3 domain from FLAG-tagged Bcl-2 (unknown origin) expressed in human Hela cells at 30 to 300 nM incubated for 2 hrs by immunoprecipitation assay; type: cell-based; conditions: dose 30-300 nM; method in brief: as §2
HL-60 = test: Antiproliferative activity against human HL60 assessed as reduction in cell viability incubated for 3 days by Cell Titer Blue assay; type: functional, cell-based; conditions: time 3.0 day
[15] = molecular target: Voltage-gated inwardly rectifying potassium channel KCNH2 (Homo sapiens, UniProt Q12809); test: Inhibition of human ERG
[16] = Terminal half-life in mouse at 12.5 mg/kg, iv formulated with 20 % HPBCD in water/ […]; type: ADME, organism-based; conditions: in vivo, read-out: beta t1/2 (converted)
AMO1 [17] = test: Antitumor activity against human AMO1 cells xenografted in CB-17 SCID mouse assessed as tumor growth inhibition at […] mg/kg, iv administered for 5 consecutive days measured on day 4 relative to control; type: functional; conditions: 120 h, time 5 day, read-out: TGI
MOLM-13 = test: Antiproliferative activity against human MOLM13 assessed as reduction in cell viability incubated for 3 days by Cell Titer Blue assay; type: functional, cell-based; conditions: time 3.0 day

Sequence of Bcl-2-like protein 1 (Homo sapiens) (Q07817 whole entry, the tested form may be a part): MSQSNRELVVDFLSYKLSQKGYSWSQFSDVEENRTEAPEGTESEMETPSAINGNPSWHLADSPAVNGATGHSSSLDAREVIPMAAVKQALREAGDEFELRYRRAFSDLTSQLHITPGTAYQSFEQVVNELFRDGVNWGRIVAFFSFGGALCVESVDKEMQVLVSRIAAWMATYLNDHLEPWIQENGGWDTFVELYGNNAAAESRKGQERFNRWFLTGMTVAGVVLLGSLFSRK
Sequence of Apoptosis regulator Bcl-2 (Homo sapiens) (P10415 whole entry, the tested form may be a part): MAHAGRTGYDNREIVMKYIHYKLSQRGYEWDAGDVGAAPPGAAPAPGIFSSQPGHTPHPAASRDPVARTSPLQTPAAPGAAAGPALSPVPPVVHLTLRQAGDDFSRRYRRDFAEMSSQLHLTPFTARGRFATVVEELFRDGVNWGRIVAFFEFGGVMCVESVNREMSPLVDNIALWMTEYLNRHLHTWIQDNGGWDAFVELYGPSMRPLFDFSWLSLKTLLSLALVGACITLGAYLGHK
Sequence of Induced myeloid leukemia cell differentiation protein Mcl-1 (Homo sapiens) (Q07820 whole entry, the tested form may be a part): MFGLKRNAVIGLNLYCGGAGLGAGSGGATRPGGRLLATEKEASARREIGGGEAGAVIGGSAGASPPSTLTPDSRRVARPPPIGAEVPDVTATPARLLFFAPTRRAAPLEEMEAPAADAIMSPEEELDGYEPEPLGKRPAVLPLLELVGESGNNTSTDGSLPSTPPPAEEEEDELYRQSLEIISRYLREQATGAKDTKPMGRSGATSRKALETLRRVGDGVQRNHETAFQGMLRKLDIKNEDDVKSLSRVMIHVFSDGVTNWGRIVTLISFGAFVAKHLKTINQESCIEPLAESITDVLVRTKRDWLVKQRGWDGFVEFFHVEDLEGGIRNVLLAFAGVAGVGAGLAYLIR
Sequence of Voltage-gated inwardly rectifying potassium channel KCNH2 (Q12809 whole entry): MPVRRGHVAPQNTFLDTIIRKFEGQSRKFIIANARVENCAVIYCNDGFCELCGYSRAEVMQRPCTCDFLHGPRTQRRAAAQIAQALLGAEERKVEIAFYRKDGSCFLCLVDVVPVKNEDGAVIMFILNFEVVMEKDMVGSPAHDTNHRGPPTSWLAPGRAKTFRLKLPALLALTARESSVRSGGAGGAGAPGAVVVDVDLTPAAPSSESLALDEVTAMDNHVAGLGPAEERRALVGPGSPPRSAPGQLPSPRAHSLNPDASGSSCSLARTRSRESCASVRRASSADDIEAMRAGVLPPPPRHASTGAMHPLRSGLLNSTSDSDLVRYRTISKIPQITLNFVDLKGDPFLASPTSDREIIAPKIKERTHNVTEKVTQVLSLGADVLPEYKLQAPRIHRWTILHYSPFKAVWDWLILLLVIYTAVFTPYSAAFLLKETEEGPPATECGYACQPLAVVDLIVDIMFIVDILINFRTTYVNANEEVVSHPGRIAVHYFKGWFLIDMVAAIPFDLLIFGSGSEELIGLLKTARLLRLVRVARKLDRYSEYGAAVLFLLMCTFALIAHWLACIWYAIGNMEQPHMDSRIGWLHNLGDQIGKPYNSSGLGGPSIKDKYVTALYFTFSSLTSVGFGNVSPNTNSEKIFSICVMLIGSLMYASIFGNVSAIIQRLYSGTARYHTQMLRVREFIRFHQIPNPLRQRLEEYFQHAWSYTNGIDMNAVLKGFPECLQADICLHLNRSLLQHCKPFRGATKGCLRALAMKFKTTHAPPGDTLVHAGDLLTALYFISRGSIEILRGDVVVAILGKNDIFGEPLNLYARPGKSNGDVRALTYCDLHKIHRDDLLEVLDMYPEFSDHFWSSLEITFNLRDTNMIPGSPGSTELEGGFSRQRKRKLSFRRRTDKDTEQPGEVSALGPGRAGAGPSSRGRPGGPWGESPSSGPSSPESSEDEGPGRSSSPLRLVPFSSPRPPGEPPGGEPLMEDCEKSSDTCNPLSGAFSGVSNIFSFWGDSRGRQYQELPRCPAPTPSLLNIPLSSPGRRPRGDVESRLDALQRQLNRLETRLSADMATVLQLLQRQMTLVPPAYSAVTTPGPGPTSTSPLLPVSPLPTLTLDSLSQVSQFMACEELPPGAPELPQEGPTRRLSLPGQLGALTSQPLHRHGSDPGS

Fu [1]: 0.05% | Activity [3]: Active | half-life [5]: 5 h | Activity [7]: inactive | Activity [8]: inactive | clearance [9]: 6 mL/min/kg | Activity [10]: inactive | Activity [11]: Active | Activity [14]: inactive | half-life [16]: 5 h
SMILES: COc1ccccc1-c1nccc(COc2ccccc2C[C@@H](Oc2ncnc3sc(-c4ccc(F)cc4)c(-c4ccc(OCCN5CCN(C)CC5)c(Cl)c4C)c23)C(=O)O)n1
inhibition in vivo at 12.5 mg/kg (AMO1 [2]): 108% | Activity (Daudi): Active | Activity (AMO1 [4]): 89.1% | Activity (NCI-H929): Dose-dependent effect | Activity (NOMO-1): Active | Time (AMO1 [6]): 38 days | Activity (OCI-Ly7): Active | Activity (OCI-AML2): Active | Activity (Raji): Active | Activity (THP-1): Dose-dependent effect | Activity (PL21): Active | Activity (MV4-11): Active | Activity (SUD4): Active | Activity (AMO1 [12]): 189.5% | Activity (AMO1 [13]): Dose-dependent effect | Activity (HL-60): Active | IC50 [15]: > 3 µM | inhibition in vivo at […] (AMO1 [17]): 190% | Activity (MOLM-13): Active
